Screens deposited in PubChem by The Scripps Research Institute Molecular Screening Center.
This is a sample that favours compounds with a hit; in the whole collection about 3.2% have one here.
DAGLB inhibitor: DAGLB lipase inhibitors, primary screen, biochemical, fluorescence, HTS; 340,000 tested, 0.059% active; AID 504411, 2011; inhibition, % at 5.17 µM; HEK293T DAGLB membrane lysate, EnzChek fluorogenic substrate; in the data active = inhibition above about 34%;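 also: 0% = enzyme with vehicle and 100% = wells lacking enzyme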
LEDGF integ inh: blockers of LEDGF/p75-dependent integrase strand transfer – biochemical, TR-FRET, high throughput, primary screen | 370,000 tested, 0.64% active | AID 743269, 2014 | inhibition, % at 3.7 µM | TR-FRET IN-LEDGF/p75 DNA integration, Eu/Cy5;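 active = inhibition above the screen-wide mean plus 3 SD, cut at about 13% in these data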;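 also: signal is the Cy5 over europium emission ratio at 671 and 618 nm; 0% = plate median of compound wells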
HTRA1 inh: HTRA1 serine protease inhibitors, primary screen, biochemical, fluorescence polarization, HTS; AID 504803, 2011; recombinant HTRA1, FP-rhodamine activity-based probe; 340,000 tested, 0.5% active; inhibition, % at 5.96 µM; Q92743; in the data active = inhibition above about 36%;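 also: 0% = enzyme with DMSO and 100% = wells lacking enzyme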
ABHD4 inh: ABHD4 inhibitors, primary screen, biochemical, fluorescence polarization, mouse | purified mABHD4, FP-Rh probe fluorescence polarization | AID 720543, 2013 | 370,000 tested, 0.54% active | (Lyso)-N-acylphosphatidylethanolamine lipase (Mus musculus), Q8VD66 | inhibition, % at 8.92 µM;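 active = inhibition exceeding the mean over every tested compound plus 3 SD, cut at about 30% in these data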;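 also: 0% = plate median of compound wells and 100% = S159A mutant with DMSO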
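system = mouse ABHD4 enzyme, wild type | medium = HEPES pH 7.0, NaCl, Pluronic buffer | also added = FP-Rh probe | incubation = Enzyme–compound pre-incubation 45 min, then probe 60 min, both 25 °C | technique = fluorescence polarization, excitation 525 nm, emission 598 nm, BODIPY TMR filters | controls = S159A mutant high control, sample median low control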
PRMT1 FP inh: PRMT1 methyltransferase inhibitors, primary screen, biochemical, fluorescence polarization | recombinant PRMT1, activity-based probe fluorescence polarization | 370,000 tested, 1.3% active | inhibition, % at 2.79 µM;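 active = inhibition above about 21% made by adding two undisclosed values, limit read from the data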
Target sequence (Q99873 whole entry, looked up): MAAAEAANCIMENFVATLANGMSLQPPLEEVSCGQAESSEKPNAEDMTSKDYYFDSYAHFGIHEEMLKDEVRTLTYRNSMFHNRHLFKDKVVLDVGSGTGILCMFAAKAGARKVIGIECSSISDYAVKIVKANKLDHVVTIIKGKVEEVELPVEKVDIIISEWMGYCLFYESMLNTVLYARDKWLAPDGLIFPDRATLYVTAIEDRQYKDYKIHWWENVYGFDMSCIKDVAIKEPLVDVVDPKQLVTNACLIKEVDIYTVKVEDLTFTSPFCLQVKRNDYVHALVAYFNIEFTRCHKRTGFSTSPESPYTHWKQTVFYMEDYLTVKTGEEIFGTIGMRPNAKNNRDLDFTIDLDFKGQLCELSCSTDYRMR
rCAG RNA binder: binders of r(CAG) RNA repeats, primary screen, biochemical, fluorescence; r(CAG) RNA repeat, TO-PRO-1 dye displacement fluorescence; inhibition, % at 3 µM; 370,000 tested, 1.3% active; AID 651821, 2012;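 active = inhibition above the plate cutoff, the mean of all test compounds on that plate plus 3 SD, cut at about 35% in these data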;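 also: 0% = DMSO alone and 100% = 100 µM mitoxantrone as full dye displacement; higher means more dye released from RNA so lower well fluorescence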
rCAG binder conf: small molecules binding CAG repeat RNA – biochemical, fluorescence, confirmation. AID 652065, 2013. r(CAG) RNA repeat, TO-PRO-1 dye displacement fluorescence. shares compounds with rCAG RNA binder. 4,300 tested, 70% active. inhibition, % at 3 µM;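 active = inhibition above a per-plate cutoff, the mean inhibition of sample wells plus 3 SD, cut at about 35% in these data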;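 also: loss of TO-PRO-1 fluorescence as compound displaces dye from 1x1 AA loop RNA; 0% = DMSO only wells and 100% = 100 µM mitoxantrone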
dCAG dye counter: displacement of TO-PRO-1 from CAG DNA duplex, counter-screen for rCAG RNA repeat binder project, biochemical, fluorescence, TO-PRO-1 dye, d(CAG) DNA oligo | 4,300 tested, 94% active | inhibition, % at 3 µM | d(CAG) DNA oligo TO-PRO-1 dye displacement | shares compounds with rCAG RNA binder;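 active = inhibition above its plate's cutoff, the mean test-well inhibition plus 3 SD, cut at about 4.8% in these data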;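 also: 0% = DNA dye mix with DMSO and 100% = 100 µM mitoxantrone; hits displace the dye from DNA and so lower well fluorescence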
DNA CAG DR: inhibitors of DNA CAG/GTC TO-PRO-1 complex, dose response, counter-screen for rCAG RNA repeat binder project, biochemical, fluorescence, TO-PRO-1 dye | shares compounds with rCAG RNA binder | DNA CAG/GTC duplex TO-PRO-1 dye displacement fluorescence | IC50, µM | 250 tested, 20% active; in the data active = IC50 below about 10 µM
* = called active by the depositor.

O=[N+]([O-])c1cc(S(=O)(=O)N2CCCCCC2)ccc1Cl was read as DAGLB inhibitor -1, LEDGF integ inh -2, HTRA1 inh -8, ABHD4 inh 8, PRMT1 FP inh -1 and rCAG RNA binder -4.
For Cc1ccc(S(=O)(=O)N2[C@@H](c3ccccc3)C(C(=O)O)=CC[C@H]2c2ccc3c(c2)OCO3)cc1 the results were DAGLB inhibitor 5, LEDGF integ inh 0, HTRA1 inh -7, ABHD4 inh 6, PRMT1 FP inh -2, rCAG RNA binder 54*, rCAG binder conf 43* and dCAG dye counter 11*.
COC(=O)c1ccc(CNC(=O)CSC(C)C(=O)Nc2cc(C)on2)cc1 (stereo unspecified) was read as DAGLB inhibitor -2, LEDGF integ inh -1, HTRA1 inh 4, ABHD4 inh -6, PRMT1 FP inh -1 and rCAG RNA binder 2.
`Cc1ccc2[nH]c3c(c2c1)CCc1cn[nH]c1-3` gave DAGLB inhibitor -1, LEDGF integ inh 2, HTRA1 inh 20, ABHD4 inh 10, PRMT1 FP inh 12, rCAG RNA binder 47*, rCAG binder conf 5 and dCAG dye counter 5.0*.
COc1cc(/C=C2/SC(=S)N(CC(=O)O)C2=O)ccc1OC(=O)c1cccs1 was read as DAGLB inhibitor 7, LEDGF integ inh 2, HTRA1 inh -21, ABHD4 inh 1, PRMT1 FP inh 10, rCAG RNA binder 60*, rCAG binder conf 72*, dCAG dye counter 34* and DNA CAG DR inactive.
For COc1cccc(C(=O)Nc2nnc(S(=O)(=O)N(C)Cc3ccc(F)cc3)s2)c1 the results were DAGLB inhibitor 7, LEDGF integ inh 3, HTRA1 inh -46, ABHD4 inh -15, PRMT1 FP inh 1, rCAG RNA binder 70*, rCAG binder conf 65* and dCAG dye counter 25*.
For O=C(O)CC/C(=C\c1cccc(NC(=O)c2ccccc2Cl)c1)c1nc2ccccc2s1 the results were DAGLB inhibitor 8, LEDGF integ inh 2, HTRA1 inh -77, ABHD4 inh -34, PRMT1 FP inh -2, rCAG RNA binder 61*, rCAG binder conf 73*, dCAG dye counter 27* and DNA CAG DR inactive.
COC(=O)Cn1c(=O)c2c(n(Cc3ccccc3)c1=O)N/C(=C/c1ccc(OC)cc1)C2=O was read as DAGLB inhibitor 12, LEDGF integ inh -2, HTRA1 inh -1, ABHD4 inh 1, PRMT1 FP inh 3, rCAG RNA binder 75*, rCAG binder conf 79*, dCAG dye counter 34* and DNA CAG DR 4*.
`O=C(COC(=O)COc1cccc2ccccc12)NCC(F)(F)F` gave DAGLB inhibitor 0, LEDGF integ inh 4, HTRA1 inh -4, ABHD4 inh -1, PRMT1 FP inh 0 and rCAG RNA binder -1.
COc1ccccc1N(Cc1ccccc1)S(=O)(=O)c1cc(C(=O)O)ccc1Cl was read as DAGLB inhibitor 4, LEDGF integ inh -2, HTRA1 inh -9, ABHD4 inh 1, PRMT1 FP inh -1, rCAG RNA binder 65*, rCAG binder conf 47* and dCAG dye counter 13*.
For COc1ccc(NC(=O)CSc2nc(O)cc(=O)n2C)cc1 the results were DAGLB inhibitor 1, LEDGF integ inh 1, HTRA1 inh -8, ABHD4 inh -4, PRMT1 FP inh 1 and rCAG RNA binder 33.
`Cc1noc(NS(=O)(=O)c2ccc(NC(=O)/C=C/c3ccccc3)cc2)c1C` gave DAGLB inhibitor 3, LEDGF integ inh -3, HTRA1 inh -5, ABHD4 inh -12, PRMT1 FP inh 4, rCAG RNA binder 39*, rCAG binder conf 37* and dCAG dye counter 6.7*.
`CCOc1ccc(CN2CCNC(=O)C2CC(=O)NCCCn2ccnc2)cc1` (stereo unspecified) gave DAGLB inhibitor 1, LEDGF integ inh -3, HTRA1 inh 4, ABHD4 inh 6, PRMT1 FP inh -2 and rCAG RNA binder -5.
Screening O=C(c1ccc([N+](=O)[O-])o1)N1CCN(c2nc3ccc(F)cc3s2)CC1 returned DAGLB inhibitor 0, LEDGF integ inh -1, HTRA1 inh -3, ABHD4 inh 7, PRMT1 FP inh 1 and rCAG RNA binder 3.
For CCc1cc(C(=O)O)c(NC(=O)c2cc(OC)c(OC)c(OC)c2)s1 the results were DAGLB inhibitor 3, LEDGF integ inh -4, HTRA1 inh -4, ABHD4 inh 3, PRMT1 FP inh -1, rCAG RNA binder 38*, rCAG binder conf 20 and dCAG dye counter 3.
For O=CN1CCN(C(=O)c2cccc([N+](=O)[O-])c2)CC1 the results were DAGLB inhibitor 1, LEDGF integ inh -1, HTRA1 inh 8, ABHD4 inh 7, PRMT1 FP inh -3 and rCAG RNA binder 6.
For CCOc1ccc2nc(NS(=O)(=O)Cc3ccccc3)sc2c1 the results were DAGLB inhibitor 5, LEDGF integ inh 4, HTRA1 inh 0, ABHD4 inh -6, PRMT1 FP inh 6, rCAG RNA binder 44*, rCAG binder conf 29 and dCAG dye counter 10*.
`O=C(O)c1ccc(Cl)c(S(=O)(=O)N(Cc2ccccc2)c2ccc(Cl)cc2)c1` gave DAGLB inhibitor 9, LEDGF integ inh 2, HTRA1 inh -51, ABHD4 inh -10, PRMT1 FP inh 1, rCAG RNA binder 73*, rCAG binder conf 65* and dCAG dye counter 26*.
Screening Cc1cccc(C(=O)Nc2nnc(SCC(=O)NCc3ccco3)s2)c1 returned DAGLB inhibitor 2, LEDGF integ inh 3, HTRA1 inh -2, ABHD4 inh -1, PRMT1 FP inh 4 and rCAG RNA binder 4.
